Experimental data from ChEMBL document CHEMBL4715736, “Identification of anticancer agents based on the thieno[2,3-b]pyridine and 1H-pyrazole molecular scaffolds” (2016).

Assays:
Assay type in all cases: functional
Conditions in all cases: read-out: Activity
CCRF-CEM = experiment: Growth inhibition of human CCRF-CEM cells assessed as cell growth at 10 uM incubated for 48 hrs by sulforhodamine B assay relative to control
Procedure, shortened: (§1)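 NCI Developmental Therapeutics Program NCI60 panel. Compounds that were active in the 10 µM one-dose screen went on to dose–response testing. Growth at each concentration is expressed relative to untreated control (100%). GI50 (concentration giving 50% of maximal inhibition of proliferation) and TGI (concentration giving total growth inhibition) were derived from the curves.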

HL-60(TB) = experiment: Growth inhibition of human HL-60(TB) cells assessed as cell growth at 10 uM incubated for 48 hrs by sulforhodamine B assay relative to control
Procedure, shortened: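 Screened by the NCI Developmental Therapeutics Program on its panel of 60 human tumour cell lines. Compounds were first tested at a single 10 µM dose, and compounds active there went to dose-response curves. Growth is expressed relative to untreated control (100%). GI50 (50% of maximal proliferation inhibition) and TGI (total growth inhibition) were derived from the dose-response data.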

MOLT-4 = experiment: Growth inhibition of human MOLT-4 cells assessed as cell growth at 10 uM incubated for 48 hrs by sulforhodamine B assay relative to control
Procedure, shortened: (§2)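 Submitted to the NCI Developmental Therapeutics Program for the NCI60 human tumour cell line panel. First screen at a single 10 µM concentration. Read-out is growth relative to untreated control cells set at 100%.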

RPMI-8226 = experiment: Growth inhibition of human RPMI-8226 cells assessed as cell growth at 10 uM incubated for 48 hrs by sulforhodamine B assay relative to control
Procedure, shortened: (§3)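 Run by the NCI Developmental Therapeutics Program as part of its 60-line human tumour panel. Each compound tested at a single 10 µM dose. Growth expressed as % relative to untreated control cells (100%).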

A549 = experiment: Growth inhibition of human A549/ATCC cells assessed as cell growth at 10 uM incubated for 48 hrs by sulforhodamine B assay relative to control; procedure, shortened: as §1
HOP-62 = experiment: Growth inhibition of human HOP-62 cells assessed as cell growth at 10 uM incubated for 48 hrs by sulforhodamine B assay relative to control; procedure, shortened: as §2
HOP-92 = experiment: Growth inhibition of human HOP-92 cells assessed as cell growth at 10 uM incubated for 48 hrs by sulforhodamine B assay relative to control; procedure, shortened: as §2
NCI-H23 = experiment: Growth inhibition of human NCI-H23 cells assessed as cell growth at 10 uM incubated for 48 hrs by sulforhodamine B assay relative to control; procedure, shortened: as §2
HCC 2998 = experiment: Growth inhibition of human HCC 2998 cells assessed as cell growth at 10 uM incubated for 48 hrs by sulforhodamine B assay relative to control; procedure, shortened: as §1
KM12 = experiment: Growth inhibition of human KM12 cells assessed as cell growth at 10 uM incubated for 48 hrs by sulforhodamine B assay relative to control; procedure, shortened: as §2
SF-295 = experiment: Growth inhibition of human SF-295 cells assessed as cell growth at 10 uM incubated for 48 hrs by sulforhodamine B assay relative to control; procedure, shortened: as §3
SF-539 = experiment: Growth inhibition of human SF-539 cells assessed as cell growth at 10 uM incubated for 48 hrs by sulforhodamine B assay relative to control; procedure, shortened: as §3
SNB-19 = experiment: Growth inhibition of human SNB-19 cells assessed as cell growth at 10 uM incubated for 48 hrs by sulforhodamine B assay relative to control; procedure, shortened: as §3
U-251 = experiment: Growth inhibition of human U-251 cells assessed as cell growth at 10 uM incubated for 48 hrs by sulforhodamine B assay relative to control; procedure, shortened: as §3
LOX IMVI = experiment: Growth inhibition of human LOX IMVI cells assessed as cell growth at 10 uM incubated for 48 hrs by sulforhodamine B assay relative to control; procedure, shortened: as §2
Malme-3M = experiment: Growth inhibition of human Malme-3M cells assessed as cell growth at 10 uM incubated for 48 hrs by sulforhodamine B assay relative to control; procedure, shortened: as §2
M14 = experiment: Growth inhibition of human M14 cells assessed as cell growth at 10 uM incubated for 48 hrs by sulforhodamine B assay relative to control; procedure, shortened: as §2
MDA-MB-435 = experiment: Growth inhibition of human MDA-MB-435 cells assessed as cell growth at 10 uM incubated for 48 hrs by sulforhodamine B assay relative to control; procedure, shortened: as §2
SK-MEL-5 = experiment: Growth inhibition of human SK-MEL-5 cells assessed as cell growth at 10 uM incubated for 48 hrs by sulforhodamine B assay relative to control; procedure, shortened: as §3
UACC-257 = experiment: Growth inhibition of human UACC-257 cells assessed as cell growth at 10 uM incubated for 48 hrs by sulforhodamine B assay relative to control; procedure, shortened: as §3
UACC-62 = experiment: Growth inhibition of human UACC-62 cells assessed as cell growth at 10 uM incubated for 48 hrs by sulforhodamine B assay relative to control; procedure, shortened: as §3
IGROV-1 = experiment: Growth inhibition of human IGROV-1 cells assessed as cell growth at 10 uM incubated for 48 hrs by sulforhodamine B assay relative to control; procedure, shortened: as §2
OVCAR-5 = experiment: Growth inhibition of human OVCAR-5 cells assessed as cell growth at 10 uM incubated for 48 hrs by sulforhodamine B assay relative to control; procedure, shortened: as §3
OVCAR-8 = experiment: Growth inhibition of human OVCAR-8 cells assessed as cell growth at 10 uM incubated for 48 hrs by sulforhodamine B assay relative to control; procedure, shortened: as §3
786-0 = experiment: Growth inhibition of human 786-0 cells assessed as cell growth at 10 uM incubated for 48 hrs by sulforhodamine B assay relative to control; procedure, shortened: as §1
A498 = experiment: Growth inhibition of human A498 cells assessed as cell growth at 10 uM incubated for 48 hrs by sulforhodamine B assay relative to control; procedure, shortened: as §1
RXF 393 = experiment: Growth inhibition of human RXF 393 cells assessed as cell growth at 10 uM incubated for 48 hrs by sulforhodamine B assay relative to control; procedure, shortened: as §3
SN12C = experiment: Growth inhibition of human SN12C cells assessed as cell growth at 10 uM incubated for 48 hrs by sulforhodamine B assay relative to control; procedure, shortened: as §3
UO-31 = experiment: Growth inhibition of human UO-31 cells assessed as cell growth at 10 uM incubated for 48 hrs by sulforhodamine B assay relative to control; procedure, shortened: as §3
DU-145 = experiment: Growth inhibition of human DU-145 cells assessed as cell growth at 10 uM incubated for 48 hrs by sulforhodamine B assay relative to control; procedure, shortened: as §1
MDA-MB-231 = experiment: Growth inhibition of human MDA-MB-231 cells assessed as cell growth at 10 uM incubated for 48 hrs by sulforhodamine B assay relative to control; procedure, shortened: as §2
T47D = experiment: Growth inhibition of human T47D cells assessed as cell growth at 10 uM incubated for 48 hrs by sulforhodamine B assay relative to control; procedure, shortened: as §3
MDA-MB-468 = experiment: Growth inhibition of human MDA-MB-468 cells assessed as cell growth at 10 uM incubated for 48 hrs by sulforhodamine B assay relative to control; procedure, shortened: as §2
OVCAR-3 = experiment: Growth inhibition of human OVCAR-3 cells assessed as cell growth at 10 uM incubated for 48 hrs by sulforhodamine B assay relative to control; procedure, shortened: as §3

Row | SMILES | growth at 10 µM (CCRF-CEM) [%] | growth at 10 µM (HL-60(TB)) [%] | growth at 10 µM (MOLT-4) [%] | growth at 10 µM (RPMI-8226) [%] | growth at 10 µM (A549) [%] | growth at 10 µM (HOP-62) [%] | growth at 10 µM (HOP-92) [%] | growth at 10 µM (NCI-H23) [%] | growth at 10 µM (HCC 2998) [%] | growth at 10 µM (KM12) [%] | growth at 10 µM (SF-539) [%] | growth at 10 µM (SNB-19) [%] | growth at 10 µM (U-251) [%] | growth at 10 µM (LOX IMVI) [%] | growth at 10 µM (M14) [%] | growth at 10 µM (MDA-MB-435) [%] | growth at 10 µM (SK-MEL-5) [%] | growth at 10 µM (UACC-257) [%] | growth at 10 µM (UACC-62) [%] | growth at 10 µM (IGROV-1) [%] | other results
1 | CCOc1ccc(-c2cc(N)n(S(=O)(=O)c3ccc(OC)cc3)n2)cc1 | 86.8 | 126 | 85.2 | 94.1 | 92.5 | 122 | 82.2 | 115 | 112 | 123 | 98.4 | 96.3 | 101 | 105 | 120 | 101 | 97.5 | 86.6 | 92.5 | 96.6 | growth at 10 µM (SF-295): 115%; growth at 10 µM (Malme-3M): 114%; growth at 10 µM (OVCAR-5): 107%; growth at 10 µM (OVCAR-8): 96.6%; growth at 10 µM (786-0): 108%; growth at 10 µM (A498): 92.5%; growth at 10 µM (RXF 393): 95.9%; growth at 10 µM (SN12C): 85.5%; growth at 10 µM (UO-31): 91.2%; growth at 10 µM (DU-145): 110%; growth at 10 µM (MDA-MB-231): 92.4%; growth at 10 µM (T47D): 96.4%; growth at 10 µM (MDA-MB-468): 87.4%
2 | Cc1cccc(NC(=O)c2sc3nc4c(cc3c2N)CN(Cc2ccccc2)CC4)c1 | 98.9 | 108 | 103 | 101 | 84.2 | 110 | 100 | 100 | 104 | 96.4 | 79.9 | 110 | 85.4 | 95.8 | 106 | 94.5 | 103 | 89.8 | 110 | 102 | growth at 10 µM (SF-295): 110%; growth at 10 µM (OVCAR-3): 116%; growth at 10 µM (OVCAR-5): 104%; growth at 10 µM (OVCAR-8): 98.2%; growth at 10 µM (786-0): 91.5%; growth at 10 µM (A498): 85.1%; growth at 10 µM (RXF 393): 103%; growth at 10 µM (SN12C): 107%; growth at 10 µM (UO-31): 98.4%; growth at 10 µM (DU-145): 89.3%; growth at 10 µM (MDA-MB-231): 113%; growth at 10 µM (T47D): 98.6%; growth at 10 µM (MDA-MB-468): 94.8%
3 | O=S(=O)(c1ccc(Br)cc1)n1ccc(-c2ccc(OCCCF)cc2)n1 | 92.3 | 95.7 | 75.8 | 77.1 | 75.7 | 118 | 74.1 | 80.3 | 90.3 | 104 | 90.2 | 95.5 | 90.7 | 100 | 97.1 | 98.2 | 75.4 | 77.9 | 59.9 | 89 | growth at 10 µM (Malme-3M): 89%; growth at 10 µM (OVCAR-5): 103%; growth at 10 µM (OVCAR-8): 95.1%; growth at 10 µM (786-0): 85.3%; growth at 10 µM (A498): 91.1%; growth at 10 µM (RXF 393): 92.7%; growth at 10 µM (SN12C): 87%; growth at 10 µM (UO-31): 69.1%; growth at 10 µM (DU-145): 102%; growth at 10 µM (MDA-MB-231): 101%; growth at 10 µM (T47D): 72.6%; growth at 10 µM (MDA-MB-468): 39.8%
4 | O=S(=O)(c1ccccc1)n1ccc(-c2ccc3c(c2)CCO3)n1 | 76.7 | 109 | 85.6 | 62.5 | 78.8 | 98.8 | 41.8 | 78.4 | 90.8 | 91.9 | 86.7 | 83.4 | 73.6 | 85.2 | 101 | 104 | 70.2 | 79.9 | 73.1 | 75.7 | growth at 10 µM (SF-295): 83.3%; growth at 10 µM (Malme-3M): 94%; growth at 10 µM (OVCAR-5): 103%; growth at 10 µM (OVCAR-8): 84%; growth at 10 µM (786-0): 90.3%; growth at 10 µM (A498): 71.2%; growth at 10 µM (RXF 393): 82.9%; growth at 10 µM (SN12C): 67.9%; growth at 10 µM (UO-31): 51%; growth at 10 µM (DU-145): 95%; growth at 10 µM (MDA-MB-231): 82.9%; growth at 10 µM (T47D): 68.8%; growth at 10 µM (MDA-MB-468): 42.4%
